Values belong to the compound of their own block, whether it stands above or below them.
Experiments:
[1] = target: Platelet-derived growth factor receptor beta (Homo sapiens) (UniProt P09619); experiment: Binding affinity to PDGFRB assessed as percentage of kinase remaining bound to the bead at 1 uM by T7 phage display based binding assay
Procedure, shortened: (§1)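 Competition binding assay run by a contract lab. Each kinase was expressed as a fusion to T7 phage, full-length for small kinases and catalytic domain for large ones. Phage were mixed with an immobilized known kinase inhibitor on streptavidin magnetic beads and with test compound at a single 1 μM. Kinase/phage still bound to the beads was quantified by qPCR and expressed as % of DMSO control.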

[2] = target: MAP kinase-interacting serine/threonine-protein kinase 2 (Homo sapiens) (UniProt Q9HBH9); experiment: Inhibition of MNK2 assessed as remaining enzyme activity at 1 uM relative to DMSO
Procedure, shortened: (§2)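 Radiometric kinase assay run robotically at room temperature for 30 min. Contained 10 mM magnesium acetate and [γ-33P]ATP (800 cpm/pmol) at 5, 20 or 50 μM, chosen per kinase to be at or below its ATP Km. Reactions were started with MgATP, stopped with orthophosphoric acid and spotted onto P81 filters. Result is mean % activity of duplicates at one inhibitor concentration versus DMSO control.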

[3] = target: Ephrin type-A receptor 6 (Homo sapiens) (UniProt Q9UF33); experiment: Binding affinity to EPHA6 assessed as percentage of kinase remaining bound to the bead at 1 uM by T7 phage display based binding assay; procedure, shortened: as §1
Ephrin type-A receptor 5 = Ephrin type-A receptor 5 (Homo sapiens, UniProt P54756); experiment: Inhibition of EphA5 by [gamma33-P]ATP based assay
Sequence of Ephrin type-A receptor 5 (P54756 whole entry): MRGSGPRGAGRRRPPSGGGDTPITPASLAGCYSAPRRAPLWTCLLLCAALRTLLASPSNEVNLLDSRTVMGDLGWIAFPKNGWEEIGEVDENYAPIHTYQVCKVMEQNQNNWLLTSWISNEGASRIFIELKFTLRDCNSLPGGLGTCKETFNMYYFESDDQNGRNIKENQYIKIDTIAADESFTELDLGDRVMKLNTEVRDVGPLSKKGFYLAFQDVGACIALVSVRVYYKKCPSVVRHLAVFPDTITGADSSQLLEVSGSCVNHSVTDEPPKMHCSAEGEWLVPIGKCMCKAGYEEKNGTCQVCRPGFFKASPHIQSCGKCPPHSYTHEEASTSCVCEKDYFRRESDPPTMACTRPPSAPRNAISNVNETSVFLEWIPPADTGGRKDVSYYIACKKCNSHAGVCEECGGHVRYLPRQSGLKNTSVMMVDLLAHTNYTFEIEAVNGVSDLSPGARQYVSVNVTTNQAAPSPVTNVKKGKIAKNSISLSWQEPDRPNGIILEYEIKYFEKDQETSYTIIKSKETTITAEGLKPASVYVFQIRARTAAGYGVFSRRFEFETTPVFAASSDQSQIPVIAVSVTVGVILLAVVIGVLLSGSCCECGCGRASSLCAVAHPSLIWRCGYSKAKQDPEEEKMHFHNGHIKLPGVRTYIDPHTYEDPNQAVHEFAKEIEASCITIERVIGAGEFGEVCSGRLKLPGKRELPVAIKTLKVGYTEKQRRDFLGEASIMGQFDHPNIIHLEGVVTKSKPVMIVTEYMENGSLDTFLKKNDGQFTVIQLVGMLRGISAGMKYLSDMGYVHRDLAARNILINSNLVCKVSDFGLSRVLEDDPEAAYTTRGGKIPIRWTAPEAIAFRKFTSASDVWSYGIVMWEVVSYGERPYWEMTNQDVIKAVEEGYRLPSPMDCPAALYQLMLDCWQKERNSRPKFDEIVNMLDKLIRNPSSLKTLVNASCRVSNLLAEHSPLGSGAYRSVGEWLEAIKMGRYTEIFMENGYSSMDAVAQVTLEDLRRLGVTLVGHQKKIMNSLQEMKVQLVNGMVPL
Procedure, shortened: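 Radiometric [γ-33P]ATP kinase assay against Eph kinases, following a protocol similar to the Mg-acetate/MgATP filter-binding method.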

[4] = target: Serine/threonine-protein kinase 32C (Homo sapiens) (UniProt Q86UX6); experiment: Binding affinity to YANK3 assessed as percentage of kinase remaining bound to the bead at 1 uM by T7 phage display based binding assay; procedure, shortened: as §1
Sequence of Serine/threonine-protein kinase 32C (Homo sapiens) (Q86UX6 whole entry): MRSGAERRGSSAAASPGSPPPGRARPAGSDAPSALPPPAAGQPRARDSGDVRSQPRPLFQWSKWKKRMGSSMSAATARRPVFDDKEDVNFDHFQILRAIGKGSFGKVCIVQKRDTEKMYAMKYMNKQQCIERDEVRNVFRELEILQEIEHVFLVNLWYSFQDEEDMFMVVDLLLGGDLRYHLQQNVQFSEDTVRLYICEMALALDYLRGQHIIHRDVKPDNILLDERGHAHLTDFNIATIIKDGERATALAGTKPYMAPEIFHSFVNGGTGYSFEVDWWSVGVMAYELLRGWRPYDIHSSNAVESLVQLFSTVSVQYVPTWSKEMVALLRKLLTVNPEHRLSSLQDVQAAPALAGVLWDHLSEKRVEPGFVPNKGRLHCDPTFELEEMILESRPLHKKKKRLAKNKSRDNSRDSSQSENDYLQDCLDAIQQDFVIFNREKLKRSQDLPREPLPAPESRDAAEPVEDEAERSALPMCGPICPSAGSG

[5] = target: Serine/threonine-protein kinase Sgk1 (Homo sapiens) (UniProt O00141); experiment: Inhibition of SGK1 assessed as remaining enzyme activity at 1 uM relative to DMSO
[6] = target: Ribosomal protein S6 kinase beta-1 (Homo sapiens) (UniProt P23443); experiment: Inhibition of S6K1 assessed as remaining enzyme activity at 1 uM relative to DMSO
Sequence of Ribosomal protein S6 kinase beta-1 (Homo sapiens) (P23443 whole entry, looked up): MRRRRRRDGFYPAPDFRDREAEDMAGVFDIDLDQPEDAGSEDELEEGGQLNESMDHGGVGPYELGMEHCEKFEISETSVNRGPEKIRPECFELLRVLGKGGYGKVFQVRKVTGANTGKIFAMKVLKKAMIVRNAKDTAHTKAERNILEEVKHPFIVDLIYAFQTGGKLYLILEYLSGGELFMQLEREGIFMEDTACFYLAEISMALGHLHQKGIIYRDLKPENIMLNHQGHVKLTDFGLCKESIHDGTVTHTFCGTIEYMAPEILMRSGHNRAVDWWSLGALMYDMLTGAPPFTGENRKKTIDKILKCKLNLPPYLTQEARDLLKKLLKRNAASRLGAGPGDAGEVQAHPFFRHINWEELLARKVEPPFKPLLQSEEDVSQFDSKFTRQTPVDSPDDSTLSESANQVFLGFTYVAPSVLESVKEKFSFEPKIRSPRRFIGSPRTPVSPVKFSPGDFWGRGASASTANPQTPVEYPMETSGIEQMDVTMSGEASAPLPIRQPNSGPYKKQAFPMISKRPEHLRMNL

[7] = target: Serine/threonine-protein kinase Nek2 (Homo sapiens) (UniProt P51955); experiment: Inhibition of NEK2alpha assessed as remaining enzyme activity at 1 uM relative to DMSO; procedure, shortened: as §2
[8] = target: Bone morphogenetic protein receptor type-1B (Homo sapiens) (UniProt O00238); experiment: Binding affinity to BMPR1B assessed as percentage of kinase remaining bound to the bead at 1 uM by T7 phage display based binding assay; procedure, shortened: as §1
[9] = target: Tyrosine-protein kinase ABL1 (Homo sapiens) (UniProt P00519); experiment: Binding affinity to phosphorylated ABL1 assessed as percentage of kinase remaining bound to the bead at 1 uM by T7 phage display based binding assay; procedure, shortened: as §1
[10] = target: Ribosomal protein S6 kinase alpha-2 (Homo sapiens) (UniProt Q15349); experiment: Binding affinity to RSK3 kinase domain 2 C-terminal assessed as percentage of kinase remaining bound to the bead at 1 uM by T7 phage display based binding assay
[11] = target: Protein-tyrosine kinase 6 (Homo sapiens) (UniProt Q13882); experiment: Binding affinity to BRK assessed as percentage of kinase remaining bound to the bead at 1 uM by T7 phage display based binding assay; procedure, shortened: as §1
[12] = target: Tyrosine-protein kinase SYK (Homo sapiens) (UniProt P43405); experiment: Inhibition of SYK assessed as remaining enzyme activity at 1 uM relative to DMSO
[13] = target: Mitogen-activated protein kinase kinase kinase 9 (Homo sapiens) (UniProt P80192); experiment: Inhibition of MLK1 assessed as remaining enzyme activity at 1 uM relative to DMSO; procedure, shortened: as §2
[14] = target: Homeodomain-interacting protein kinase 2 (Homo sapiens) (UniProt Q9H2X6); experiment: Inhibition of HIPK2 assessed as remaining enzyme activity at 1 uM relative to DMSO
Sequence of Homeodomain-interacting protein kinase 2 (Homo sapiens) (Q9H2X6 whole entry, looked up): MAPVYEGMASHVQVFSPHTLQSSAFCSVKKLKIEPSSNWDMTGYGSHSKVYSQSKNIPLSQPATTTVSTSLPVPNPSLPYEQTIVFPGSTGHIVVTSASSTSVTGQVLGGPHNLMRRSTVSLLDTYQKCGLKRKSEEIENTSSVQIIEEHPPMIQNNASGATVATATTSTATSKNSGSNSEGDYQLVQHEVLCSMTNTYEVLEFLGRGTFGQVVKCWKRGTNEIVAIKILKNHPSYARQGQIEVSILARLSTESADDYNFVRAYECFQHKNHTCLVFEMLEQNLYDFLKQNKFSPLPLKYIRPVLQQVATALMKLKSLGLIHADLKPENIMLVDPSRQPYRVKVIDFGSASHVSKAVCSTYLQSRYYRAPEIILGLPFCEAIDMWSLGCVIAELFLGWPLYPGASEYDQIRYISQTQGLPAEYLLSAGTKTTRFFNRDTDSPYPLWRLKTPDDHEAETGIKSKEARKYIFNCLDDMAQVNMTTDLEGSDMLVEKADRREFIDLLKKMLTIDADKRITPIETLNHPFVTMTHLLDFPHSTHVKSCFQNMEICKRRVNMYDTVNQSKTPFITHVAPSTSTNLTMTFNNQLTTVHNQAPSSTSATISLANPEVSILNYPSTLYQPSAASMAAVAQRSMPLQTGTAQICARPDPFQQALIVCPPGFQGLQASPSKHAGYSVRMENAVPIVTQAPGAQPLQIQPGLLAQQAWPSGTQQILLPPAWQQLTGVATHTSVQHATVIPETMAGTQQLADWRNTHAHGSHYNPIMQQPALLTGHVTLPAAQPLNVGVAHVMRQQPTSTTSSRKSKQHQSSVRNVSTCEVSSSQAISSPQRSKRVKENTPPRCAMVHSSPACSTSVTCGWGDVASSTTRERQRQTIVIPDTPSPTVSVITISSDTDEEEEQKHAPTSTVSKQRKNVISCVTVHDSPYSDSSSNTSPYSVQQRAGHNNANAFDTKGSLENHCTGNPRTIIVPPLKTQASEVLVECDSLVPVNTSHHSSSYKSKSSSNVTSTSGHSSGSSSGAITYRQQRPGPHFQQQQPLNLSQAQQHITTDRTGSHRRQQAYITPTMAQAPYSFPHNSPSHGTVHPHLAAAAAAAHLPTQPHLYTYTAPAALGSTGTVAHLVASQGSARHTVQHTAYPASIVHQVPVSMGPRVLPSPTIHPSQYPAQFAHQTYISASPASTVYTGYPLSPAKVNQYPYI
Procedure, shortened: (§3)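 Dundee kinase panel, radiometric: [γ-33P]ATP (800 cpm/pmol) at 5, 20 or 50 μM, at or below each kinase's ATP Km; 10 mM magnesium acetate; robotic, room temperature, 30 min. Reactions started with MgATP, stopped with orthophosphoric acid, spotted onto P81 filters. Inhibitor tested at a single concentration; mean % activity of duplicates relative to DMSO control.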

[15] = target: Serine/threonine-protein kinase BRSK2 (Homo sapiens) (UniProt Q8IWQ3); experiment: Inhibition of BRSK2 assessed as remaining enzyme activity at 1 uM relative to DMSO
Procedure, shortened: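 Panel assay run robotically at room temperature for 30 min with 10 mM magnesium acetate and [γ-33P]ATP (800 cpm/pmol) at 5, 20 or 50 μM, chosen per kinase to be at or below its ATP Km. Reactions were started with MgATP, stopped with orthophosphoric acid and spotted on P81 filters. Activity is the mean of duplicates at a single inhibitor concentration, as % of DMSO control.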

[16] = target: Vascular endothelial growth factor receptor 2 (Homo sapiens) (UniProt P35968); experiment: Binding affinity to VEGFR2 assessed as percentage of kinase remaining bound to the bead at 1 uM by T7 phage display based binding assay
Procedure, shortened: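 Kinases expressed as T7 phage fusions (full-length for small kinases, catalytic domain for large). Phage mixed with an immobilized known kinase inhibitor on streptavidin magnetic beads plus test compound at a single 1 μM concentration. Ligand displacement from the ATP site was read by quantitative PCR as % kinase/phage still bead-bound versus DMSO control. Human kinases.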

[17] = target: Serine/threonine-protein kinase pim-3 (Homo sapiens) (UniProt Q86V86); experiment: Inhibition of PIM3 assessed as remaining enzyme activity at 1 uM relative to DMSO; procedure, shortened: as §2
[18] = target: Ribosomal protein S6 kinase beta-1 (Homo sapiens) (UniProt P23443); experiment: Inhibition of S6K1 assessed as remaining enzyme activity at 3 uM relative to DMSO
[19] = target: Serine/threonine-protein kinase Chk1 (Homo sapiens) (UniProt O14757); experiment: Inhibition of CHK1 assessed as remaining enzyme activity at 3 uM relative to DMSO; procedure, shortened: as §3
[20] = target: Serine/threonine-protein kinase 26 (Homo sapiens) (UniProt Q9P289); experiment: Inhibition of MST4 assessed as remaining enzyme activity at 3 uM relative to DMSO; procedure, shortened: as §2
Sequence of Serine/threonine-protein kinase 26 (Homo sapiens) (Q9P289 2-416 limits assumed): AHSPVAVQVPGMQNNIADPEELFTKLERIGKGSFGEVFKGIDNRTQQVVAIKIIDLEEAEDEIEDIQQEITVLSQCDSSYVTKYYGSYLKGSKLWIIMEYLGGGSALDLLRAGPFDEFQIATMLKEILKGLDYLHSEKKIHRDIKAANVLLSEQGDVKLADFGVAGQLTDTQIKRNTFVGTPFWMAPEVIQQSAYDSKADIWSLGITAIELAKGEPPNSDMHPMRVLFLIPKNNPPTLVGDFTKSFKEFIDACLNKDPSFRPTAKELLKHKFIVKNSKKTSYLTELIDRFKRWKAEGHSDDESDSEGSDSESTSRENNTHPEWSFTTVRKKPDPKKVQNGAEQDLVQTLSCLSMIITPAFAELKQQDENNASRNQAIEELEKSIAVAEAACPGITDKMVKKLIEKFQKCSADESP

[21] = target: Maternal embryonic leucine zipper kinase (Homo sapiens) (UniProt Q14680); experiment: Inhibition of MELK assessed as remaining enzyme activity at 3 uM relative to DMSO; procedure, shortened: as §2
[22] = target: Mitogen-activated protein kinase 15 (Homo sapiens) (UniProt Q8TD08); experiment: Inhibition of ERK8 assessed as remaining enzyme activity at 3 uM relative to DMSO; procedure, shortened: as §3
[23] = target: Mitogen-activated protein kinase kinase kinase kinase 2 (Homo sapiens) (UniProt Q12851); experiment: Inhibition of GCK assessed as remaining enzyme activity at 3 uM relative to DMSO; procedure, shortened: as §3
Sequence of Mitogen-activated protein kinase kinase kinase kinase 2 (Homo sapiens) (Q12851 whole entry): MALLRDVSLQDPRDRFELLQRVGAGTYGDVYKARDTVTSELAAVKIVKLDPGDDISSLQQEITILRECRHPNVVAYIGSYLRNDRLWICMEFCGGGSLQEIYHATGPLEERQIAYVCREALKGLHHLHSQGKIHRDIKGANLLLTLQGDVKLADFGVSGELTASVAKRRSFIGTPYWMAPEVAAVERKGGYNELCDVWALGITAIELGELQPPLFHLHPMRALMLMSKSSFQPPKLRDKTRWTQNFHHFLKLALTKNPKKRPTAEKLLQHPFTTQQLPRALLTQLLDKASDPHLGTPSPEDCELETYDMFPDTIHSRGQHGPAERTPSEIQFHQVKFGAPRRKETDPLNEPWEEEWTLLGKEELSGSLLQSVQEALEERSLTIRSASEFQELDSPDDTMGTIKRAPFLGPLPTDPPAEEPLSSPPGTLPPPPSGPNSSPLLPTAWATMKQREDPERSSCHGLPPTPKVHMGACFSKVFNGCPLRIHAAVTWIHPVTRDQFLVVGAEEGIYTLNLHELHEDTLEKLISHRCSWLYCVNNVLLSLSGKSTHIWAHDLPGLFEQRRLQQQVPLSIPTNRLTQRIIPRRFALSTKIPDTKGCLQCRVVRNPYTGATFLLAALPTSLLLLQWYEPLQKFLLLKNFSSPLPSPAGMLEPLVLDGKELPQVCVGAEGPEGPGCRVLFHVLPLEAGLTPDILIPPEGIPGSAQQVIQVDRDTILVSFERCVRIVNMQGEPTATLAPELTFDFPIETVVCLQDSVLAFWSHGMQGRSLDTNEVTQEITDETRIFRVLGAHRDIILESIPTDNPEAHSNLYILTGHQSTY

[24] = target: Tyrosine-protein kinase Lck (Homo sapiens) (UniProt P06239); experiment: Inhibition of Lck assessed as remaining enzyme activity at 3 uM relative to DMSO; procedure, shortened: as §2
Sequence of Tyrosine-protein kinase Lck (Homo sapiens) (P06239 whole entry, looked up): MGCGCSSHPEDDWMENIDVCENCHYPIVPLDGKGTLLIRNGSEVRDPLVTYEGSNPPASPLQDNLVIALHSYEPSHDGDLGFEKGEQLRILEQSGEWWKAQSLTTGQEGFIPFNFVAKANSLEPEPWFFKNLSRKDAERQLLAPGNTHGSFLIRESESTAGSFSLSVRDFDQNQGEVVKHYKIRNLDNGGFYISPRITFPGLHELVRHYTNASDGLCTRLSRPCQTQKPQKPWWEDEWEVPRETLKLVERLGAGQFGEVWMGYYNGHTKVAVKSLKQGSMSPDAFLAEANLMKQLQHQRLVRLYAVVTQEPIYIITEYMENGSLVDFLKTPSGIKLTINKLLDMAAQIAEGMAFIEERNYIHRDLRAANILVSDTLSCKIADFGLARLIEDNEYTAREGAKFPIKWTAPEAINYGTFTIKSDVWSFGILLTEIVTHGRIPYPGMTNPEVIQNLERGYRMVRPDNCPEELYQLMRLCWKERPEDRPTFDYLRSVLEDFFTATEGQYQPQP

[25] = target: Serine/threonine-protein kinase PAK 6 (Homo sapiens) (UniProt Q9NQU5); experiment: Inhibition of PAK6 assessed as remaining enzyme activity at 3 uM relative to DMSO; procedure, shortened: as §2

Activity [1]: 53%
Activity [2]: 74%
Activity [3]: 40%
IC50 (Ephrin type-A receptor 5): 3 nM
Activity [4]: 100%
Activity [5]: 78%
Activity [6]: 77%
Activity [7]: 123%
Activity [8]: 0.9%
Activity [9]: 0.15%
Activity [10]: 84%
Activity [11]: 12%
Activity [12]: 94%
Activity [13]: 45%
Activity [14]: 98%
Activity [15]: 82%
Activity [16]: 96%
Activity [17]: 81%
SMILES: COc1ccccc1-n1c(-c2cc(O)ccc2C)cn2c3c(=O)[nH]c(=O)n(C)c3nc12

Activity [18]: 98%
Activity [19]: 93%
Activity [20]: 83%
Activity [21]: 89%
Activity [23]: 109%
Activity [24]: 3%
Activity [25]: 90%
SMILES: COc1ccccc1-n1c(-c2ccccc2C)cn2c3c(=O)[nH]c(=O)n(C)c3nc12
Activity [22]: 109%

From ChEMBL document CHEMBL1154183, “Structure-based optimization of potent and selective inhibitors of the tyrosine kinase erythropoietin producing human hepatocellular carcinoma receptor B4 (EphB4)” (J Med Chem, 2009)
